pIC50: −log10 of the molar value.
Legend:
Gallus gallus [1] = species on record: Gallus gallus; test: Anticoccidial activity (percent reduction in oocyst production) against Eimeria acervulina in white leghorn chickens at 25 ppm; type: functional; set-up: scale not given: the % may be the effect or the level left
Method in brief: (§1)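 White Leghorn chicks were acclimated, then at 3 days old sorted by weight and randomized to medicated or control diets. There were one or two replicates of two birds per treatment. After 24 h of premedication, one bird per replicate got E. acervulina and the other E. tenella, both drug-sensitive laboratory strains. Inocula were sporulated oocysts in tap water, 0.25 mL per bird, giving low-to-moderate infection.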

Eimeria tenella = test: Anticoccidial activity (percent reduction in oocyst production) against Eimeria tenella in white leghorn chickens at 100 ppm; type: functional; set-up: scale not given: the % may be the effect or the level left; method in brief: as §1
[2] = molecular target: cGMP-dependent protein kinase (Eimeria tenella, UniProt Q8MMZ8); test: In vitro inhibition of Eimeria tenella cGMP-dependent protein kinase
Chain of cGMP-dependent protein kinase (Q8MMZ8 whole entry): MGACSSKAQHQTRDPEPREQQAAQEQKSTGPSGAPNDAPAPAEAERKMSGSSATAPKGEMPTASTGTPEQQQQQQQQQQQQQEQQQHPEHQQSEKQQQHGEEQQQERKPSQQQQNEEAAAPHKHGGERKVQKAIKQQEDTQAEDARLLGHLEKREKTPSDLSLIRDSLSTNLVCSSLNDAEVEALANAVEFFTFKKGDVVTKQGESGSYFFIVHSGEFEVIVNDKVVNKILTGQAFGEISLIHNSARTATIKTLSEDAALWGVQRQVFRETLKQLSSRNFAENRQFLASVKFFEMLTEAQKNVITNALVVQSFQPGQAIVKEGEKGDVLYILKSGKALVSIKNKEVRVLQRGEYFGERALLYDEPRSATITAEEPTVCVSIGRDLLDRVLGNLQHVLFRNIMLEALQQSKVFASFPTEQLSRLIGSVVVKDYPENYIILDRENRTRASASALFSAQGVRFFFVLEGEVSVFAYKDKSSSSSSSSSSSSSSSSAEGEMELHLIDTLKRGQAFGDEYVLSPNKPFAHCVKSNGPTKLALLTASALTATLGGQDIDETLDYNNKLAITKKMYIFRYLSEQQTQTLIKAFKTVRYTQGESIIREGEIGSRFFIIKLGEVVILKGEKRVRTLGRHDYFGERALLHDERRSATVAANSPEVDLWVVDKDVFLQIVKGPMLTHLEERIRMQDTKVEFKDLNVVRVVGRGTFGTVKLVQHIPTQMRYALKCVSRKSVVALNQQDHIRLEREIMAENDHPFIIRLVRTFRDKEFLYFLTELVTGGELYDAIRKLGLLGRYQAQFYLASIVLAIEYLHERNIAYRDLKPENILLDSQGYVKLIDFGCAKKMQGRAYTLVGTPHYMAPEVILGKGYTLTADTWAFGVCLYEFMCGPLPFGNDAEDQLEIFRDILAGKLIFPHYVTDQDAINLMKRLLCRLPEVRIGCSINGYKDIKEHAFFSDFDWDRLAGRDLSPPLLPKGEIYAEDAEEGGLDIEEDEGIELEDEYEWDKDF

Gallus gallus [3] = species on record: Gallus gallus; test: Anticoccidial activity (percent reduction in oocyst production) against Eimeria praecox in chickens at 25 ppm; Range = 50-79 %; type: functional; set-up: scale not given: the % may be the effect or the level left
Gallus gallus [4] = species on record: Gallus gallus; test: Anticoccidial activity (percent reduction in oocyst production) against Eimeria mitis in chickens at 25 ppm; Range = 50-79 %; type: functional; set-up: scale not given: the % may be the effect or the level left
Gallus gallus [5] = species on record: Gallus gallus; test: Anticoccidial activity (percent reduction in oocyst production) against Eimeria maxima in chickens at 25 ppm; Range = 50-79 %; type: functional; set-up: scale not given: the % may be the effect or the level left
Gallus gallus [6] = species on record: Gallus gallus; test: Anticoccidial activity (percent reduction in oocyst production) against Eimeria mivati in chickens at 25 ppm; Range = 50-79 %; type: functional; set-up: scale not given: the % may be the effect or the level left
Eimeria acervulina = test: Anticoccidial activity (percent reduction in oocyst production) against Eimeria acervulina in white leghorn chickens at 100 ppm; type: functional; set-up: scale not given: the % may be the effect or the level left; method in brief: as §1
Gallus gallus [7] = species on record: Gallus gallus; test: Anticoccidial activity (percent reduction in oocyst production) against Eimeria necatrix in chickens at 25 ppm; Range = 50-79 %; type: functional; set-up: scale not given: the % may be the effect or the level left
Gallus gallus [8] = species on record: Gallus gallus; test: Anticoccidial activity (percent reduction in oocyst production) against Eimeria acervulina in chickens at 25 ppm; Range = 50-79 %; type: functional; set-up: scale not given: the % may be the effect or the level left; method in brief: as §1
Gallus gallus [9] = species on record: Gallus gallus; test: Anticoccidial activity (percent reduction in oocyst production) against Eimeria maxima in chickens at 50 ppm; type: functional; set-up: scale not given: the % may be the effect or the level left
Gallus gallus [10] = species on record: Gallus gallus; test: Anticoccidial activity (percent reduction in oocyst production) against Eimeria maxima in chickens at 75 ppm; type: functional; set-up: scale not given: the % may be the effect or the level left
Gallus gallus [11] = species on record: Gallus gallus; test: Anticoccidial activity (percent reduction in oocyst production) against Eimeria mitis in chickens at 125 ppm; type: functional; set-up: scale not given: the % may be the effect or the level left
Gallus gallus [12] = species on record: Gallus gallus; test: Anticoccidial activity (percent reduction in oocyst production) against Eimeria mivati in chickens at 50 ppm; type: functional; set-up: scale not given: the % may be the effect or the level left
Gallus gallus [13] = species on record: Gallus gallus; test: Anticoccidial activity (percent reduction in oocyst production) against Eimeria mivati in chickens at 75 ppm; type: functional; set-up: scale not given: the % may be the effect or the level left
Gallus gallus [14] = species on record: Gallus gallus; test: Anticoccidial activity (percent reduction in oocyst production) against Eimeria maxima in chickens at 125 ppm; type: functional; set-up: scale not given: the % may be the effect or the level left
Gallus gallus [15] = species on record: Gallus gallus; test: Anticoccidial activity (percent reduction in oocyst production) against Eimeria mivati in chickens at 125 ppm; type: functional; set-up: scale not given: the % may be the effect or the level left
Gallus gallus [16] = species on record: Gallus gallus; test: Anticoccidial activity (percent reduction in oocyst production) against Eimeria praecox in chickens at 50 ppm; type: functional; set-up: scale not given: the % may be the effect or the level left
Gallus gallus [17] = species on record: Gallus gallus; test: Anticoccidial activity (percent reduction in oocyst production) against Eimeria praecox in chickens at 75 ppm; type: functional; set-up: scale not given: the % may be the effect or the level left
Gallus gallus [18] = species on record: Gallus gallus; test: Anticoccidial activity (percent reduction in oocyst production) against Eimeria tenella in chickens at 50 ppm; type: functional; set-up: scale not given: the % may be the effect or the level left; method in brief: as §1
Gallus gallus [19] = species on record: Gallus gallus; test: Anticoccidial activity (percent reduction in oocyst production) against Eimeria tenella in chickens at 75 ppm; type: functional; set-up: scale not given: the % may be the effect or the level left; method in brief: as §1
Gallus gallus [20] = species on record: Gallus gallus; test: Anticoccidial activity (percent reduction in oocyst production) against Eimeria brunetti in chickens at 50 ppm; type: functional; set-up: scale not given: the % may be the effect or the level left
Gallus gallus [21] = species on record: Gallus gallus; test: Anticoccidial activity (percent reduction in oocyst production) against Eimeria brunetti in chickens at 75 ppm; type: functional; set-up: scale not given: the % may be the effect or the level left
Gallus gallus [22] = species on record: Gallus gallus; test: Anticoccidial activity (percent reduction in oocyst production) against Eimeria necatrix in chickens at 50 ppm; type: functional; set-up: scale not given: the % may be the effect or the level left
Gallus gallus [23] = species on record: Gallus gallus; test: Anticoccidial activity (percent reduction in oocyst production) against Eimeria necatrix in chickens at 75 ppm; type: functional; set-up: scale not given: the % may be the effect or the level left
Gallus gallus [24] = species on record: Gallus gallus; test: Anticoccidial activity (percent reduction in oocyst production) against Eimeria praecox in chickens at 125 ppm; type: functional; set-up: scale not given: the % may be the effect or the level left
Gallus gallus [25] = species on record: Gallus gallus; test: Anticoccidial activity (percent reduction in oocyst production) against Eimeria tenella in chickens at 125 ppm; type: functional; set-up: scale not given: the % may be the effect or the level left; method in brief: as §1
Gallus gallus [26] = species on record: Gallus gallus; test: Anticoccidial activity (percent reduction in oocyst production) against Eimeria brunetti in chickens at 125 ppm; type: functional; set-up: scale not given: the % may be the effect or the level left
Gallus gallus [27] = species on record: Gallus gallus; test: Anticoccidial activity (percent reduction in oocyst production) against Eimeria necatrix in chickens at 125 ppm; type: functional; set-up: scale not given: the % may be the effect or the level left
Gallus gallus [28] = species on record: Gallus gallus; test: Anticoccidial activity (percent reduction in oocyst production) against Eimeria mitis in chickens at 50 ppm; type: functional; set-up: scale not given: the % may be the effect or the level left
Gallus gallus [29] = species on record: Gallus gallus; test: Anticoccidial activity (percent reduction in oocyst production) against Eimeria mitis in chickens at 75 ppm; type: functional; set-up: scale not given: the % may be the effect or the level left
Gallus gallus [30] = species on record: Gallus gallus; test: Anticoccidial activity (percent reduction in oocyst production) against Eimeria acervulina in chickens at 50 ppm; type: functional; set-up: scale not given: the % may be the effect or the level left; method in brief: as §1
Gallus gallus [31] = species on record: Gallus gallus; test: Anticoccidial activity (percent reduction in oocyst production) against Eimeria acervulina in chickens at 75 ppm; type: functional; set-up: scale not given: the % may be the effect or the level left; method in brief: as §1
Gallus gallus [32] = species on record: Gallus gallus; test: Anticoccidial activity (percent reduction in oocyst production) against Eimeria acervulina in chickens at 125 ppm; type: functional; set-up: scale not given: the % may be the effect or the level left; method in brief: as §1
Gallus gallus [33] = test: Oral bioavailability in the chicken; type: functional, organism-based
Gallus gallus [34] = species on record: Gallus gallus; test: Anticoccidial activity (percent reduction in oocyst production) against Eimeria tenella in chickens at 25 ppm; Range = 50-79 %; type: functional; set-up: scale not given: the % may be the effect or the level left; method in brief: as §1
Gallus gallus [35] = species on record: Gallus gallus; test: Anticoccidial activity (percent reduction in oocyst production) against Eimeria brunetti in chickens at 25 ppm; Range = 50-79 %; type: functional; set-up: scale not given: the % may be the effect or the level left
Gallus gallus [36] = species on record: Gallus gallus; test: Half-life in the chicken; type: functional, organism-based
Gallus gallus [37] = species on record: Gallus gallus; test: Anticoccidial activity (percent reduction in oocyst production) against Eimeria praecox in chickens at 66 ppm; Range = 50-79 %; type: functional; set-up: scale not given: the % may be the effect or the level left
Gallus gallus [38] = species on record: Gallus gallus; test: Anticoccidial activity (percent reduction in oocyst production) against Eimeria mitis in chickens at 66 ppm; Range = 50-79 %; type: functional; set-up: scale not given: the % may be the effect or the level left
Gallus gallus [39] = species on record: Gallus gallus; test: Anticoccidial activity (percent reduction in oocyst production) against Eimeria maxima in chickens at 66 ppm; Range = 50-79 %; type: functional; set-up: scale not given: the % may be the effect or the level left
Gallus gallus [40] = species on record: Gallus gallus; test: Anticoccidial activity (percent reduction in oocyst production) against Eimeria brunetti in chickens at 66 ppm; Range = 50-79 %; type: functional; set-up: scale not given: the % may be the effect or the level left
Gallus gallus [41] = species on record: Gallus gallus; test: Anticoccidial activity (percent reduction in oocyst production) against Eimeria necatrix in chickens at 66 ppm; Range = 50-79 %; type: functional; set-up: scale not given: the % may be the effect or the level left
Gallus gallus [42] = species on record: Gallus gallus; test: Anticoccidial activity (percent reduction in oocyst production) against Eimeria acervulina in chickens at 66 ppm; Range = 50-79 %; type: functional; set-up: scale not given: the % may be the effect or the level left
Gallus gallus [43] = species on record: Gallus gallus; test: Anticoccidial activity (percent reduction in oocyst production) against Eimeria tenella in chickens at 66 ppm; Range = 50-79 %; type: functional; set-up: scale not given: the % may be the effect or the level left
Gallus gallus [44] = species on record: Gallus gallus; test: Anticoccidial activity (percent reduction in oocyst production) against Eimeria mivati in chickens at 66 ppm; Range = 50-79 %; type: functional; set-up: scale not given: the % may be the effect or the level left

## CN1CCC(c2nc(-c3ccc(F)cc3)c(-c3ccncc3)s2)CC1
Gallus gallus [1]
  Activity: 0%
Eimeria tenella
  Activity: <50%
[2]
  pIC50: 8.82

## CCN1CCC(c2cc(-c3ccncc3)c(-c3ccc(F)cc3)[nH]2)CC1
Gallus gallus [3]
  Activity: <79%
Gallus gallus [4]
  Activity: <79%
Eimeria tenella
  Activity: >=80%
Gallus gallus [5]
  Activity: <79%
Gallus gallus [6]
  Activity: <79%
Eimeria acervulina
  Activity: >=80%
Gallus gallus [7]
  Activity: <79%
Gallus gallus [8]
  Activity: <79%
[2]
  pIC50: 9.55
Gallus gallus [9]
  Activity: >=80%
Gallus gallus [10]
  Activity: >=80%
Gallus gallus [11]
  Activity: >=80%
Gallus gallus [12]
  Activity: >=80%
Gallus gallus [13]
  Activity: >=80%
Gallus gallus [14]
  Activity: >=80%
Gallus gallus [15]
  Activity: >=80%
Gallus gallus [16]
  Activity: >=80%
Gallus gallus [17]
  Activity: >=80%
Gallus gallus [18]
  Activity: >=80%
Gallus gallus [19]
  Activity: >=80%
Gallus gallus [20]
  Activity: >=80%
Gallus gallus [21]
  Activity: >=80%
Gallus gallus [22]
  Activity: >=80%
Gallus gallus [23]
  Activity: >=80%
Gallus gallus [24]
  Activity: >=80%
Gallus gallus [25]
  Activity: >=80%
Gallus gallus [26]
  Activity: >=80%
Gallus gallus [27]
  Activity: >=80%
Gallus gallus [28]
  Activity: >=80%
Gallus gallus [29]
  Activity: >=80%
Gallus gallus [30]
  Activity: >=80%
Gallus gallus [31]
  Activity: >=80%
Gallus gallus [32]
  Activity: >=80%
Gallus gallus [33]
  bioavailability: 84%
Gallus gallus [34]
  Activity: <79%
Gallus gallus [35]
  Activity: <79%
Gallus gallus [36]
  T1/2: 1.2 h

## CC[C@@H](C(=O)[C@@H](C)[C@@H](O)[C@H](C)[C@@H]1O[C@@H]([C@@H](CC)C(=O)O)CC[C@@H]1C)[C@H]1O[C@]2(C=C[C@@H](O)[C@]3(CC[C@@](C)([C@H]4CC[C@](O)(CC)[C@H](C)O4)O3)O2)[C@H](C)C[C@@H]1C [SALINOMYCIN]
Gallus gallus [37]
  Activity: <79%
Gallus gallus [38]
  Activity: <79%
Gallus gallus [39]
  Activity: <79%
Gallus gallus [40]
  Activity: <79%
Gallus gallus [41]
  Activity: <79%
Gallus gallus [42]
  Activity: <79%
Gallus gallus [43]
  Activity: <79%
Gallus gallus [44]
  Activity: <79%
